Experimental data: ChEMBL document CHEMBL3351552, “Structure-activity profiles of novel 6-substituted pyrrolo[2,3-d]pyrimidine thienoyl antifolates with modified amino acids for cellular uptake by folate receptors α and β and the proton-coupled folate transporter” (J Med Chem, 2014)
Activity calls are given as the source filed them. No cut-off for these calls is given here.

How the values were obtained:
R2 [1] = assay: Cytotoxicity against Chinese hamster R2 cells assessed as cell growth inhibition incubated up to 96 hrs by Celltiter-blue cell viability assay; type: cell-based; conditions: Cricetulus griseus, R2, 96 h
KB [2] = assay: Cytotoxicity against human KB cells assessed as cell growth inhibition incubated up to 96 hrs in presence of 200 nM folic acid by Celltiter-blue cell viability assay; type: functional, cell-based
Outline: (§1)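 Cells plated at ~2500–5000/well in folate-free RPMI with 10% dialyzed FBS, antibiotics, 2 nM LCV and 2 mM L-glutamine, exposed to a range of drug concentrations. RT16 were pre-cultured 3 days in folate-free RPMI. FR dependence was tested in parallel wells containing 200 nM folic acid. Incubation up to 96 h, CellTiter-Blue fluorescence read-out. IC50 taken versus untreated cells.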

R2 [3] = assay: Cytotoxicity against Chinese hamster R2 cells expressing empty vector assessed as cell growth inhibition incubated up to 96 hrs by Celltiter-blue cell viability assay; type: cell-based, Cricetulus griseus; conditions: R2, 96 h
KB [4] = assay: Cytotoxicity against human KB cells assessed as cell growth inhibition incubated up to 96 hrs by Celltiter-blue cell viability assay; type: functional, cell-based; outline: as §1
[5] = target: Folate receptor alpha (Homo sapiens) (UniProt P15328); assay: Inhibition of [3H]folic acid binding to FRalpha (unknown origin) expressed in Chinese hamster RT16 cells; type: cell-based
Folate receptor alpha (Homo sapiens), sequence (P15328 25-234 limits assumed): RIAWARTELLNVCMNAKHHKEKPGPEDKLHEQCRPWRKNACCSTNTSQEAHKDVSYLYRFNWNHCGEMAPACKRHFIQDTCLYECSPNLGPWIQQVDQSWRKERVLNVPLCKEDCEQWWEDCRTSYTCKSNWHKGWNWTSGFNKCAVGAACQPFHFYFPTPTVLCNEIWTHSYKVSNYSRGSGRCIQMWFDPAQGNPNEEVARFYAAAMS
Outline: (§2)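 RT16 (FRα) or D4 (FRβ) CHO cells (~5 × 10^6) were stripped of bound folate with pH 3.5 acetate/saline, then washed in ice-cold HEPES-buffered saline pH 7.4. Cells were incubated 15 min at 0 °C with 50 nM [3H]folic acid (0.5 Ci/mmol) plus 0–1000 nM unlabeled competitor. Cells were rinsed cold, NaOH-solubilized, and counts normalized to protein. […] Mean ± SE, n=3.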

[6] = target: Folate receptor beta (Homo sapiens) (UniProt P14207); assay: Inhibition of [3H]folic acid binding to FRbeta (unknown origin) expressed in Chinese hamster D4 cells; type: cell-based; outline: as §2
Folate receptor beta (Homo sapiens), sequence (P14207 17-230 limits assumed): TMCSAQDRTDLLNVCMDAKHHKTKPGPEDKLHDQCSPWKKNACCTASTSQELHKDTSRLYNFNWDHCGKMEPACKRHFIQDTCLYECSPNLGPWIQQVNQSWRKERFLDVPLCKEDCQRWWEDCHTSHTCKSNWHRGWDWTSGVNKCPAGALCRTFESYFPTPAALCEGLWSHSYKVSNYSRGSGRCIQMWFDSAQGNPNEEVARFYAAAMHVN

[7] = target: T1, Proton-coupled folate transporter (Homo sapiens) (UniProt Q96NT5); assay: Inhibition of PCFT (unknown origin) expressed in Chinese hamster R2/PCFT4 cells assessed as reduction in PCFT-mediated [3H]MTX transport at 10 uM at pH 6.8 and 37 degC incubated for 5 mins; type: cell-based
T1 sequence (whole entry): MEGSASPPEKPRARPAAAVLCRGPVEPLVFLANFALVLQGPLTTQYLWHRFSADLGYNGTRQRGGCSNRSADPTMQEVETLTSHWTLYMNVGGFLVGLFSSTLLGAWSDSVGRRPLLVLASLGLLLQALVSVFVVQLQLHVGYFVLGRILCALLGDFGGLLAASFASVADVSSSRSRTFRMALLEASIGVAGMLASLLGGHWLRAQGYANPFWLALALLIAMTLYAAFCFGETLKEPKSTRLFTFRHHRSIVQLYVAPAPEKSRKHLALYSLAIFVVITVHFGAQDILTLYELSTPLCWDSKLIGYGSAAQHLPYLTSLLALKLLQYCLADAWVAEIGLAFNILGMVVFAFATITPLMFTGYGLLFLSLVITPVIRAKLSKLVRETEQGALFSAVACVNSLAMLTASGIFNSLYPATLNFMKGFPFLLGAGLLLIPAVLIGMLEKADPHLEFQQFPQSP
Outline: (§3)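 Uptake was quenched with ice-cold DPBS, cells washed and solubilized in 0.5 N NaOH. Radioactivity was expressed per mg protein and normalized to untreated controls. Mean ± SE of three experiments.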

[8] = target: T1, Proton-coupled folate transporter (Homo sapiens); assay: Inhibition of PCFT (unknown origin) expressed in Chinese hamster R2/PCFT4 cells assessed as reduction in PCFT-mediated [3H]MTX transport at 1 uM at pH 5.5 and 37 degC incubated for 5 mins; type: cell-based; outline: as §3
KB [9] = assay: Cytotoxicity against human KB cells assessed as cell growth inhibition incubated up to 96 hrs in presence of 320 uM AICA by Celltiter-blue cell viability assay; type: functional, cell-based
Outline: (§4)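 KB cells grown in complete folate-free RPMI 1640 with 2 nM LCV over a range of drug concentrations, with added thymidine (10 μM), adenosine (60 μM) or AICA (320 μM) as protecting agents. After up to 96 h, density measured by CellTiter-Blue fluorescence and normalized to drug-free cells. Experiments run in triplicate.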

[10] = target: T1, Proton-coupled folate transporter (Homo sapiens); assay: Inhibition of PCFT (unknown origin) expressed in Chinese hamster R2/PCFT4 cells assessed as reduction in PCFT-mediated [3H]MTX transport at 10 uM at pH 5.5 and 37 degC incubated for 5 mins; type: cell-based; outline: as §3
KB [11] = assay: Cytotoxicity against human KB cells assessed as cell growth inhibition incubated up to 96 hrs in presence of 60 uM adenosine by Celltiter-blue cell viability assay; type: functional, cell-based; outline: as §4
KB [12] = assay: Cytotoxicity against human KB cells assessed as cell growth inhibition incubated up to 96 hrs in presence of 10 uM thymidine by Celltiter-blue cell viability assay; type: functional, cell-based; outline: as §4
[13] = target: T2, Proton-coupled folate transporter (Homo sapiens, UniProt Q96NT5); assay: Inhibition of PCFT (unknown origin) expressed in Chinese hamster R2/PCFT4 cells assessed as reduction in PCFT-mediated [3H]MTX transport at pH 5.5 and 37 degC incubated for 5 mins; type: cell-based
T2 sequence (Q96NT5 whole entry): T1 sequence (whole entry)

[14] = target: T1, Proton-coupled folate transporter (Homo sapiens); assay: Inhibition of PCFT (unknown origin) expressed in Chinese hamster R2/PCFT4 cells assessed as reduction in PCFT-mediated [3H]MTX transport at 1 uM at pH 6.8 and 37 degC incubated for 5 mins; type: cell-based; outline: as §3

Row | Structure (SMILES) | IC50 (R2 [1]) | IC50 (KB [2]) | IC50 (R2 [3]) | IC50 (KB [4]) | inhibition [5] | inhibition [6] | inhibition [7] | inhibition [8] | growth inhibition (GI) (KB [9]) | inhibition [10] | growth inhibition (GI) (KB [11]) | growth inhibition (GI) (KB [12]) | Ki [13] | inhibition [14]
1 | Nc1nc2[nH]c(CCCc3ccc(C(=O)NCCCC(=O)O)s3)cc2c(=O)[nH]1 | > 1 µM | > 1 µM | > 1 µM | > 1 µM | Active | Active | – | – | – | – | – | – | – | –
2 | Nc1nc2[nH]c(CCCc3ccc(C(=O)N[C@@H](CCCC(=O)O)C(=O)O)s3)cc2c(=O)[nH]1 | > 1 µM | > 1 µM | > 1 µM | 0.009 µM | Active | Active | 30% | 10% | inactive | 75% | inactive | Active | 1.6 µM | –
3 | Nc1nc2[nH]c(CCCc3ccc(C(=O)N[C@@H](CCC(=O)O)C(=O)O)s3)cc2c(=O)[nH]1 | – | > 1 µM | – | – | Active | Active | 70% | 80% | inactive | 95% | inactive | Active | – | 20%
4 | Nc1nc2[nH]c(CCCc3ccc(C(=O)N[C@@H](CC(=O)O)C(=O)O)s3)cc2c(=O)[nH]1 | > 1 µM | > 1 µM | > 1 µM | > 1 µM | Active | Active | – | – | – | – | – | – | – | –
5 | Nc1nc2[nH]c(CCCc3ccc(C(=O)O)s3)cc2c(=O)[nH]1 | > 1 µM | > 1 µM | > 1 µM | > 1 µM | Active | Active | – | – | – | – | – | – | – | –
6 | CN(Cc1cnc2nc(N)nc(N)c2n1)c1ccc(C(=O)N[C@@H](CCC(=O)O)C(=O)O)cc1 [METHOTREXATE] | – | – | > 1 µM | – | inactive | inactive | – | – | – | – | – | – | – | –
7 | CCC[C@H](NC(=O)c1ccc(CCCc2cc3c(=O)[nH]c(N)nc3[nH]2)s1)C(=O)O | > 1 µM | > 1 µM | > 1 µM | > 1 µM | Active | Active | 30% | 25% | – | 70% | – | – | 2.9 µM | –
8 | Nc1nc(=O)c2nc(CNc3ccc(C(=O)N[C@@H](CCC(=O)O)C(=O)O)cc3)cnc2[nH]1 | – | – | – | – | Active | Active | – | – | – | – | – | – | – | –
